Assay results taken from ChEMBL document CHEMBL4184143 (J Med Chem, 2017).

Columns and labels:
[1] = target: Bromodomain-containing protein 3 (Homo sapiens, UniProt Q15059); experiment: Binding affinity to human partial length BRD3 bromodomain 1 (P24 to E144 residues) expressed in bacterial expression system by BROMOscan assay
[2] = target: T1, Bromodomain-containing protein 8 (Homo sapiens, UniProt Q9H0E9); experiment: Binding affinity to human partial length BRD8 bromodomain 1 (S700 to F854 residues) expressed in mammalian expression system by BROMOscan assay
T1 sequence (Q9H0E9 whole entry, the tested form may be a part): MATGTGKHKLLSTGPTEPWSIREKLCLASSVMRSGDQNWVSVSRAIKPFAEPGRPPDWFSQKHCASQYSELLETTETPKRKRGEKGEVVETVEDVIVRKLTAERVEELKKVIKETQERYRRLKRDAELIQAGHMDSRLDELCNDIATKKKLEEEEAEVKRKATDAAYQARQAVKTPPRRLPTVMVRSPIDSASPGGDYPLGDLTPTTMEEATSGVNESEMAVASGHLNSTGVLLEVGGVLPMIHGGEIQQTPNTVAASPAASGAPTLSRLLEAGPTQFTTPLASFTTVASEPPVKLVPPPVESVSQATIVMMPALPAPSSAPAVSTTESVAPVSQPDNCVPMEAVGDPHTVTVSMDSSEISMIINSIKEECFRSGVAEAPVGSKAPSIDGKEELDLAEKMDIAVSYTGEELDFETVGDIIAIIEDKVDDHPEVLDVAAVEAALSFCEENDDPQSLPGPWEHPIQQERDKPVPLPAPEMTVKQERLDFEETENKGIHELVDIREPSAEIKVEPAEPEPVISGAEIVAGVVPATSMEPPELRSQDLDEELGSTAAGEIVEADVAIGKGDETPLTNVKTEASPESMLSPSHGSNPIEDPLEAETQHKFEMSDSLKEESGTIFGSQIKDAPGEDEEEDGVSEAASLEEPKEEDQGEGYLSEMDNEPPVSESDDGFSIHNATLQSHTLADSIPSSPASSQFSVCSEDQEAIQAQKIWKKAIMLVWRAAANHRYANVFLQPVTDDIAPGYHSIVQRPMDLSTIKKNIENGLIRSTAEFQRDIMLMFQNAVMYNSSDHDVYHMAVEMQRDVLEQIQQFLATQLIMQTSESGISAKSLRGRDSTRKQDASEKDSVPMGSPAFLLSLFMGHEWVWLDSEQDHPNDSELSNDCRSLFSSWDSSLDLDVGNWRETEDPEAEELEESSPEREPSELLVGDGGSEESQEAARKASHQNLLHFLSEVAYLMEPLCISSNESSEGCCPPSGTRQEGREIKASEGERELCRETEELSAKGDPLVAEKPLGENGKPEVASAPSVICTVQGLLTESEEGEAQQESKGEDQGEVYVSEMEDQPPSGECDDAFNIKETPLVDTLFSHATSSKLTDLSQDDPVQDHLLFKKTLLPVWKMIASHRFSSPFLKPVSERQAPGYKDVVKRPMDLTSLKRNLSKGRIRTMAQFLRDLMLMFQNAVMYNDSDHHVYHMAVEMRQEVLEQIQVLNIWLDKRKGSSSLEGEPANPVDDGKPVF

SUM-159-PT = experiment: Cytotoxicity against human SUM159PT cells assessed as cell growth inhibition after 4 days by WST-8 assay; type: functional, cell-based; conditions: 96 h
Method in brief: (§1)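 Breast cancer cells were seeded at 3,000 cells/well, treated with serially diluted compound in medium and cultured for 4 days. Growth was read by WST-8 (10% v/v final, 1–3 h) at 450 nm. Readings were normalized to DMSO-treated cells, and IC50 was obtained by nonlinear regression.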

[3] = target: Bromodomain-containing protein 9 (Homo sapiens, UniProt Q9H8M2); experiment: Binding affinity to human partial length BRD9 (R130 to V259 residues) expressed in bacterial expression system by BROMOscan assay
[4] = target: T2, Bromodomain testis-specific protein (Homo sapiens, UniProt Q58F21); experiment: Binding affinity to human partial length BRDT bromodomain 2 isoform b (K250 to E382 residues) expressed in bacterial expression system by BROMOscan assay
[5] = target: T2, Bromodomain testis-specific protein; experiment: Binding affinity to human partial length BRDT bromodomain 1/2 isoform b (K250 to E382 residues) expressed in bacterial expression system by BROMOscan assay
Mus musculus [6] = experiment: Clearance in SCID mouse at 5 mg/kg, iv by LC/MS method; type: ADME, organism-based; conditions: in vivo
[7] = Cmax in SCID mouse at 25 mg/kg, po by LC/MS method; type: ADME, organism-based; parameters: dose 25 mg/kg, route oral; conditions: in vivo
[8] = Aqueous solubility of the compound in 5% DMSO/10% cremophor/85% saline; type: physicochemical; conditions: buffer
[9] = target: Bromodomain adjacent to zinc finger domain protein 2B (Homo sapiens, UniProt Q9UIF8); experiment: Binding affinity to human partial length BAZ2B (S2054 to S2168 residues) expressed in bacterial expression system by BROMOscan assay
[10] = target: Bromodomain-containing protein 7 (Homo sapiens, UniProt Q9NPI1); experiment: Binding affinity to human partial length BRD7 (L125 to R254 residues) expressed in […] expression system by BROMOscan assay
Bromodomain-containing protein 7, sequence (Q9NPI1 whole entry, the tested form may be a part): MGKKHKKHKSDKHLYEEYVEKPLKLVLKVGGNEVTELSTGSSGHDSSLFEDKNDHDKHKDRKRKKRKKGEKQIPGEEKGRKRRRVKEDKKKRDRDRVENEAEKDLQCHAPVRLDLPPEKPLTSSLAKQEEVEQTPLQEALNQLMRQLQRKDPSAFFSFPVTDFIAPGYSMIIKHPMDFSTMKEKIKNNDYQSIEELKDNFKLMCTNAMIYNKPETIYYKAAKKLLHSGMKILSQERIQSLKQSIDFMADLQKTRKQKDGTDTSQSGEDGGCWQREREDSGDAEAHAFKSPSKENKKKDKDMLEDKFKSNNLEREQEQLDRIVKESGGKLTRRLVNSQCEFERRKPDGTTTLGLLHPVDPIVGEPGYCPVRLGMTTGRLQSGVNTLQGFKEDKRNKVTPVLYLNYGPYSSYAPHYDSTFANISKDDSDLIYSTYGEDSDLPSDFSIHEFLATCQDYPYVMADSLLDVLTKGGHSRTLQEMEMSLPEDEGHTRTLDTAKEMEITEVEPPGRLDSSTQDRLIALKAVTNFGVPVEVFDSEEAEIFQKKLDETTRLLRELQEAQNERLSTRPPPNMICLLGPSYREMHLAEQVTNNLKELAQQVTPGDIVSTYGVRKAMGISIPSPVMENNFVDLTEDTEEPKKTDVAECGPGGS

Mus musculus [11] = experiment: Toxicity in SCID mouse implanted with human MDA-MB-231 cells assessed as weight loss at 40 mg/kg, po qd measured 2 to 3 times weekly during treatment and weekly post dose; type: organism-based; conditions: in vivo
Method in brief: (§2)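 At ~100 mm3, mice were randomized to treatment or vehicle control. Tumors were measured by electronic calipers. Animals were checked daily for signs of toxicity and weighed 2–3 times weekly on treatment, then at least weekly afterwards.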

HCC1937 = experiment: Cytotoxicity against human HCC1937 cells assessed as cell growth inhibition after 4 days by WST-8 assay; type: functional, cell-based; conditions: HCC1937, 96 h; method in brief: as §1
MV4-11 [12] = experiment: Induction of apoptosis in human MV4-11 cells assessed as upregulation of cleaved PARP protein level after 24 hrs by Western blot method; type: functional, cell-based
Method in brief: (§3)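 MV4;11 cells were exposed to compound for 24 h and lysed in RIPA buffer with protease inhibitors. Lysates were separated on 4–20% SDS-PAGE, blotted to PVDF and probed for PARP, cleaved PARP and p21, with β-actin as loading control.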

MV4-11 [13] = experiment: Inhibition of BET bromodomain in human MV4-11 cells assessed as upregulation of p21 protein level after 24 hrs by Western blot method; type: cell-based; method in brief: as §3
Mus musculus [14] = experiment: Toxicity in SCID mouse implanted with human MV4-11 cells at 50 mg/kg, po qd measured 2 to 3 times weekly during treatment and once weekly post dose; type: organism-based; conditions: in vivo; method in brief: as §2
[15] = AUC (0 to t) in Sprague-Dawley rat at 5 mg/kg, iv by LC/MS method; type: ADME, organism-based; conditions: in vivo
Method in brief: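 Sprague Dawley rats were dosed iv at 5 mg/kg or orally at 25 mg/kg, with compound dissolved in 20% (v/v) PCP/70% (v/v) PBS vehicle. Blood was drawn by catheter at 0, 5, 15, 30 min and 1, 2, 4, 6, 8, 24 h and spun to plasma, which was stored at −80 °C. Plasma drug was quantified by a validated LC–MS/MS method, and parameters were derived noncompartmentally.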

[16] = target: T3, Bromodomain-containing protein 2 (Homo sapiens, UniProt P25440); experiment: Binding affinity to human partial length BRD2 bromodomain 2 isoform 1 (349 to 460 residues) expressed in bacterial expression system by BROMOscan assay
T3 sequence (P25440 whole entry, the tested form may be a part, canonical isoform): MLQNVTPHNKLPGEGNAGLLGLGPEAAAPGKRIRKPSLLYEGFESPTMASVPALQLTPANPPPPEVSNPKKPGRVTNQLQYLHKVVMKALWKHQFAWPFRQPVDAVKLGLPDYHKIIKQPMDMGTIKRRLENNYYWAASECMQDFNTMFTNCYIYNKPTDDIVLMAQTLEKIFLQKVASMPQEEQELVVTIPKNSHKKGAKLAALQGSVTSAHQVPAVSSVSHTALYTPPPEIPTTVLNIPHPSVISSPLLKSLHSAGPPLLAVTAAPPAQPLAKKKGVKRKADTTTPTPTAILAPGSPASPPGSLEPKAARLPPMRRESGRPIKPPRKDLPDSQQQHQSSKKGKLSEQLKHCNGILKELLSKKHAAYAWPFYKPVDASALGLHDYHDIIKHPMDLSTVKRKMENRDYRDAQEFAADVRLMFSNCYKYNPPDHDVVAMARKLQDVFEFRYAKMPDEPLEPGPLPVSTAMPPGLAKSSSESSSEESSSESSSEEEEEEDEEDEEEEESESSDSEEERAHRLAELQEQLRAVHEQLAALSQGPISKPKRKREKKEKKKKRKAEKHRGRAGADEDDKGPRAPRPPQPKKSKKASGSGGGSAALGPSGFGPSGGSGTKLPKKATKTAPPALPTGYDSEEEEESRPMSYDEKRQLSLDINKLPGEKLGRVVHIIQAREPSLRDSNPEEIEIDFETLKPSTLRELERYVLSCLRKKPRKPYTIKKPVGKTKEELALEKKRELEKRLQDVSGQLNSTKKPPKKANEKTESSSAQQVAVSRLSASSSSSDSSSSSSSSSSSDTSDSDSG

[17] = Clearance in Sprague-Dawley rat at 5 mg/kg, iv by LC/MS method; type: ADME, organism-based; conditions: in vivo
[18] = target: Bromodomain and PHD finger-containing protein 3 (Homo sapiens, UniProt Q9ULD4); experiment: Binding affinity to human partial length BRPF3 (E588 to G701 residues) expressed in bacterial expression system by BROMOscan assay
[19] = target: Histone acetyltransferase p300 (Homo sapiens, UniProt Q09472); experiment: Binding affinity to human partial length EP300 (A1040 to G1161 residues) expressed in bacterial expression system by BROMOscan assay
[20] = target: Nucleosome-remodeling factor subunit BPTF (Homo sapiens, UniProt Q12830); experiment: Binding affinity to human partial length FALZ (S2791 to H2911 residues) expressed in bacterial expression system by BROMOscan assay
MV4-11 [21] = experiment: Inhibition of BET bromodomain in human MV4-11 cells assessed as downregulation of c-myc level after 1 hr by Western blot method; type: cell-based
Method in brief: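 MV4;11 cells were treated with a range of compound concentrations for 1 h and lysed in RIPA buffer with protease inhibitors. Lysates were run on 4–20% SDS-PAGE, transferred to PVDF and probed for c-Myc with a specific antibody.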

MV4-11 [22] = experiment: Antitumor activity against human MV4-11 cells xenografted in SCID mouse assessed as tumor growth inhibition at 50 mg/kg, po qd measured 2 to 3 times weekly during treatment and once weekly post dose; type: functional; conditions: MV4-11, po, read-out: TGI; method in brief: as §2
[23] = target: T3, Bromodomain-containing protein 2; experiment: Binding affinity to human partial length BRD2 bromodomain 1 long isoform (72 to 205 residues) expressed in bacterial expression system by BROMOscan assay
[24] = target: T4, Bromodomain-containing protein 4 (Homo sapiens, UniProt O60885); experiment: Binding affinity to human partial length BRD4 bromodomain 2 long isoform (K333 to E460 residues) expressed in bacterial expression system by BROMOscan assay
[25] = target: T4, Bromodomain-containing protein 4; experiment: Binding affinity to human partial length BRD4 bromodomain 1/2 long isoform (N44 to E460 residues) expressed in bacterial expression system by BROMOscan assay
[26] = target: ATPase family AAA domain-containing protein 2 (Homo sapiens, UniProt Q6PL18); experiment: Binding affinity to human partial length ATAD2A (Q981 to R1108 residues) expressed in bacterial expression system by BROMOscan assay
ATPase family AAA domain-containing protein 2, sequence (Q6PL18 whole entry, the tested form may be a part): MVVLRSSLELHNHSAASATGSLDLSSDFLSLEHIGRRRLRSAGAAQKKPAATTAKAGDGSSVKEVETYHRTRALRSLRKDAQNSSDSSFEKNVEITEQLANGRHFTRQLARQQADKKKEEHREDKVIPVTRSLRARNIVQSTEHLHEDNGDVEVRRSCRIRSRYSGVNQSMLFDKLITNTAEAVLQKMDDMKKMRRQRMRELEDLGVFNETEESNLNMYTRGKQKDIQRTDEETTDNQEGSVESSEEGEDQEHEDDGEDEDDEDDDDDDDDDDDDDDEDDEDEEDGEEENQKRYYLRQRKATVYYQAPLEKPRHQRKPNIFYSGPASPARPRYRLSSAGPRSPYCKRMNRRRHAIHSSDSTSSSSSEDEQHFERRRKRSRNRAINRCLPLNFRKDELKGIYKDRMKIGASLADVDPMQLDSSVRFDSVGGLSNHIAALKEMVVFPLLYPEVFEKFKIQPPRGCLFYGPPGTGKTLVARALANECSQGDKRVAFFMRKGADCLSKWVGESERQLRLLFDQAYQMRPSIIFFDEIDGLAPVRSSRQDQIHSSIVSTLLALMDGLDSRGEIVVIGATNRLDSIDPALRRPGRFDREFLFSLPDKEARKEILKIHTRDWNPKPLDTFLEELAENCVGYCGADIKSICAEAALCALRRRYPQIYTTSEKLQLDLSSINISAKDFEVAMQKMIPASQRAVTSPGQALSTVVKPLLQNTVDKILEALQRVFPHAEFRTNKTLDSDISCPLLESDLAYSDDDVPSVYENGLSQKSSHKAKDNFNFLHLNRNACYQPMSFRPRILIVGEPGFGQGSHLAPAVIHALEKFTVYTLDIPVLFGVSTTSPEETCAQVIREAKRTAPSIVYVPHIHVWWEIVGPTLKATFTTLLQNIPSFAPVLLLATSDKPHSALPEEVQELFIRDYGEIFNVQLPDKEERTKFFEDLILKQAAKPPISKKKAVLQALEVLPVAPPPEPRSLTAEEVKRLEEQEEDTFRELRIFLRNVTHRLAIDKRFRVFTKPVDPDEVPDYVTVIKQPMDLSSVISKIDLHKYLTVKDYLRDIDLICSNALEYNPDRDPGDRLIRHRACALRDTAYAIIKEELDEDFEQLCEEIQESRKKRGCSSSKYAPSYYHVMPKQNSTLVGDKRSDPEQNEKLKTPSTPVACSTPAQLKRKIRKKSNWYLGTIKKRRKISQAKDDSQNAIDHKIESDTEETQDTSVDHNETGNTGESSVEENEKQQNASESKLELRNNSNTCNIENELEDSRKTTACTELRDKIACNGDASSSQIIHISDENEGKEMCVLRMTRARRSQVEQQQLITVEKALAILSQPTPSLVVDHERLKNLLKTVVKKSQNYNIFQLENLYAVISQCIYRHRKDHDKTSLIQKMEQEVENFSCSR

Mus musculus [27] = experiment: Toxicity in SCID mouse implanted with human MV-411 cells assessed as weight loss at 50 mg/kg, po qd measured 2 to 3 times weekly during treatment and weekly post dose; type: organism-based; conditions: in vivo; method in brief: as §2
[28] = target: T1, Bromodomain-containing protein 8; experiment: Binding affinity to human partial length BRD8 bromodomain 2 (D1095 to F1235 residues) expressed in mammalian expression system by BROMOscan assay

Bromodomain-containing protein 3, sequence (Q15059 whole entry, the tested form may be a part): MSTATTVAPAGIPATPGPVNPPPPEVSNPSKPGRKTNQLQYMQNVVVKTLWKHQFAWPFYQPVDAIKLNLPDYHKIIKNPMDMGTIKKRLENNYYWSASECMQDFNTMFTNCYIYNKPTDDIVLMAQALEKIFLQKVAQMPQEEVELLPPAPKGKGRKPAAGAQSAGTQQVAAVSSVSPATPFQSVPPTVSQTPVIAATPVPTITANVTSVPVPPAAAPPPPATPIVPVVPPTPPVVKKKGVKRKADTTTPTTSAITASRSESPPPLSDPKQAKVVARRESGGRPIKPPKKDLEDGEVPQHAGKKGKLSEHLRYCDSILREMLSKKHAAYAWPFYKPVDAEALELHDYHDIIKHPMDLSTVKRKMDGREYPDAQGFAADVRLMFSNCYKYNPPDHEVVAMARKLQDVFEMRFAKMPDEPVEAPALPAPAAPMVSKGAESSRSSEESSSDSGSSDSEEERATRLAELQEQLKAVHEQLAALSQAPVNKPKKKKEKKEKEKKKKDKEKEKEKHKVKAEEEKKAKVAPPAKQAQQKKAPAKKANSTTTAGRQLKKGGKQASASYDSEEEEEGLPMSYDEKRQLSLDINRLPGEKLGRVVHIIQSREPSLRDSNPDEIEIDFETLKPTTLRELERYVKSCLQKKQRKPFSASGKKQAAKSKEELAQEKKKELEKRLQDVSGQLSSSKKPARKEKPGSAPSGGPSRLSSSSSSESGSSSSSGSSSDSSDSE

Kd [1]: 2 nM
Kd [2]: > 4000 nM
Kd [3]: > 4000 nM
Kd [4]: 5.5 nM
Kd [5]: 9.7 nM
CL (Mus musculus [6]): 22.7 mL/min/kg
Cmax [7]: 983 ng/mL
solubility [8]: Soluble
Kd [9]: > 4000 nM
Kd [10]: > 4000 nM
AUC(0-t) [15]: 6340 ng·h/mL
Kd [16]: 0.9 nM
clearance [17]: 13.2 mL/min/kg
Kd [18]: > 4000 nM
Kd [19]: 550 nM
Kd [20]: > 4000 nM
Kd [23]: 4.5 nM
Kd [24]: 2 nM
Kd [25]: 1.8 nM
Kd [26]: > 4000 nM
Kd [28]: > 4000 nM
SMILES: COc1cc2c(cc1-c1c(C)noc1C)[nH]c1nc(C)nc(-c3ccnc4ccccc34)c12
IC50 (SUM-159-PT): > 2000 nM
Activity (Mus musculus [11]): Non-Toxic
IC50 (HCC1937): > 2000 nM
Activity (MV4-11 [12]): Dose-dependent effect
inhibition (MV4-11 [13]): Dose-dependent effect
Activity (Mus musculus [14]): Non-Toxic
inhibition (MV4-11 [21]): Dose-dependent effect
inhibition in vivo at 50 mg/kg (MV4-11 [22]): > 80%
Activity (Mus musculus [27]): Non-Toxic
